Measured values from different studies.
Each line is one published result; the experiments were not run side by side.
Target: G protein-coupled receptor kinase 6 (GRK6, Homo sapiens, UniProt P43250)

test | setting | quantity | result | Structure (SMILES)
enzyme activity, inhibitor | 1 µM | activity vs control | 109% | Cc1ccc(C(=O)NCc2ccsc2)cc1C#Cc1cn(C(C)C)c2ncnc(N)c12
enzyme activity, inhibitor | 1 µM | inhibition | 0% | COc1cc2ncnc(Nc3ccc(Oc4ccccc4)cc3C)c2cc1OC
enzyme activity, inhibitor | 1 µM | remaining activity | 90.6% | CC(C)(O)[C@H]1CC[C@H](Nc2ccc3ncc(-c4cccc(C(F)(F)F)c4)n3n2)CC1
cell-free assay | 10 µM | remaining signal | 100% | Cc1ccc(NC(=O)c2ccc(C)c(C(F)(F)F)c2)cc1C#Cc1nn(C2CCC(O)CC2)c2ncnc(N)c12 (stereo not shown)
cell-free assay | 0.5 µM | remaining signal | 89.6% | O=C1Nc2ccc(Cl)cc2C1=Cc1cc(Cl)c(O)c(Cl)c1
enzyme activity, inhibitor | 10 µM | inhibition | 73% | CCN(CC)CCNC(=O)c1c(C)[nH]c(/C=C2\C(=O)Nc3ccc(F)cc32)c1C
enzyme activity, inhibitor | 1 µM | inhibition | 9% | CN1CC(Oc2cnc(C#N)cc2-c2ccn3nc(NC(=O)C4CC4)cc3c2)C1
enzyme activity, inhibitor, radiometric | 1 µM | remaining activity | 76% | CC(C)(C)c1nc2c(s1)c1nc(N)ncc1c1ccc(NS(=O)(=O)c3c(F)cccc3F)c(F)c12
enzyme activity, inhibitor | 0.1 µM | activity vs control | 93% | Cc1cc(NC(=O)c2cccc3cc(-c4cccc5[nH]nc(N)c45)ccc23)ccc1F
enzyme activity, inhibitor | 0.3 µM | inhibition | 2% | CNC(=O)c1cc(Oc2ccc(NC(=O)Nc3ccc(Cl)c(C(F)(F)F)c3)cc2)ccn1
enzyme activity, inhibitor | 5 µM | remaining activity | 97.9% | O=C(Nc1cnn(-c2csc(C(=O)NC3COC3)c2)c1)Nc1ccccc1Cl
enzyme activity, inhibitor | 10 µM | inhibition | 2% | Cc1ccc(Nc2nccc(N(C)c3ccc4c(C)n(C)nc4c3)n2)cc1S(N)(=O)=O
enzyme activity, inhibitor, radiometric | 1 µM | remaining activity | 81% | Cc1cnc(NC2CCOCC2)nc1-n1cnc(C(=O)NC(CN)c2cc(F)cc(Cl)c2)c1 (stereo not shown)
